Results taken from ChEMBL document CHEMBL1145117, “Structures and cytotoxic properties of trichoverroids and their macrolide analogues produced by saltwater culture of Myrothecium verrucaria” (J Med Chem, 2003).

Legend:
NCI-H226 = assay: In vitro antitumor activity against NSCL NCI-H226 tumor cell lines; format: functional, cell-based, Homo sapiens; details: Homo sapiens, NCI-H226
MCF7 = assay: In vitro antitumor activity against breast MCF-7 tumor cell lines; format: functional, cell-based, Homo sapiens; details: Homo sapiens, MCF7
HCT-116 = assay: In vitro antitumor activity against colon HCT116 tumor cell lines; format: functional, cell-based, Homo sapiens; details: Homo sapiens, HCT-116
786-0 = assay: In vitro antitumor activity against renal 786-0 tumor cell lines; format: functional, cell-based, Homo sapiens; details: Homo sapiens
SK-MEL-2 = assay: In vitro antitumor activity against melanoma SK-MEL-2 tumor cell lines; format: functional, cell-based, Homo sapiens; details: Homo sapiens, SK-MEL-2
HCT-15 = assay: In vitro antitumor activity against colon HCT-15 tumor cell lines; format: functional, cell-based, Homo sapiens; details: Homo sapiens, HCT-15
[1] = Selectivity was evaluated against human ZH116 colon cell lines-CEM lymphocytic leukemia cell lines at a concentration of 550 ug/mL; format: functional
In short: (§1)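 Disk diffusion soft agar colony formation assay with zone units read for murine L1210, C38 and CFU-GM (bone marrow) cells and for human H116, H125 and CEM cells. Selectivity is the zone-unit difference between the paired cell lines. A solid tumor minus leukemia or normal difference above 250 units counts as solid tumor selective.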

MDA-MB-435 = assay: In vitro antitumor activity against breast MDA-MB-435 tumor cell lines; format: functional, cell-based, Homo sapiens; details: Homo sapiens, MDA-MB-435
MOLT-4 = assay: In vitro antitumor activity against leukemia MOLT-4 tumor cell lines; format: functional, cell-based, Homo sapiens; details: Homo sapiens, MOLT-4
MDA-N = assay: In vitro antitumor activity against breast MDA-N tumor cell lines; format: functional, cell-based, Homo sapiens; details: Homo sapiens, MDA-N
A498 = assay: In vitro antitumor activity against renal A498 tumor cell lines; format: functional, cell-based, Homo sapiens; details: Homo sapiens, A498
COLO 205 = assay: In vitro antitumor activity against colon COLO 205 tumor cell lines; format: functional, cell-based, Homo sapiens; details: Homo sapiens, COLO 205
M14 = assay: In vitro antitumor activity against melanoma M14 tumor cell lines; format: functional, cell-based, Homo sapiens; details: Homo sapiens, M14
CCRF-CEM = assay: In vitro antitumor activity against leukemia CCRF-CEM tumor cell lines; format: functional, cell-based, Homo sapiens; details: Homo sapiens, CCRF-CEM
L1210 = assay: Selectivity was evaluated murine tumor against ZL1210 lymphocytic leukemia cell lines- ZCFU-GM normal bone marrow cell lines at a concentration of 550 ug/mL; format: functional, Mus musculus; in short: as §1
NCI-H125 = assay: Selectivity was evaluated against human ZH125 lung non small cell carcinoma cell lines-CEM lymphocytic leukemia cell lines at a concentration of 550 ug/mL; format: functional; in short: as §1
Homo sapiens = species on record: Homo sapiens; assay: Concentration giving 500 zone units against H116 colon tumor cell lines; format: functional
In short: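 Disk diffusion soft agar colony formation assay on human H116 colon tumor cells. Each sample was applied to a disk as 15 µL, and activity was read as zone units. The value is the sample concentration that gave 500 zone units.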

[2] = Activity relative to compound 3 (set to 1.0) was evaluated against H116 colon tumor cell lines; format: functional, Homo sapiens
In short: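 Disk diffusion soft agar colony formation assay on human H116 colon tumor cells, with 15 µL of sample applied to a disk and zone units read. Relative activity = (dilution required for 500 zone units × 100)/(mg/mL), normalised to a reference compound set at 1.0.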

RXF 393 = assay: In vitro antitumor activity against renal RXF 393 tumor cell lines; format: functional, cell-based, Homo sapiens; details: Homo sapiens, RXF 393
NCI-H522 = assay: In vitro antitumor activity against NSCL NCI-H522 tumor cell lines; format: functional, cell-based, Homo sapiens; details: Homo sapiens, NCI-H522
UACC-62 = assay: In vitro antitumor activity against melanoma UACC-62 tumor cell lines; format: functional, cell-based, Homo sapiens; details: Homo sapiens, UACC-62
MC-38 [3] = assay: Selectivity was evaluated against murine tumor ZC38 colon adenocarcinoma cell lines- ZCFU-GM normal bone marrow cell lines at a concentration of 550 ug/mL; format: functional, Mus musculus; in short: as §1
HL-60 = assay: In vitro antitumor activity against leukemia HL-60(TB) tumor cell lines; format: functional, cell-based, Homo sapiens; details: Homo sapiens, HL-60
MC-38 [4] = assay: Selectivity was evaluated against Murine tumor ZC38 colon adenocarcinoma cell lines- ZL1210 lymphocytic leukemia cell lines at a concentration of 550 ug/mL; format: functional, Mus musculus; in short: as §1
A549 = assay: In vitro antitumor activity against NSCL A549/ATCC tumor cell lines; format: functional, cell-based, Homo sapiens; details: Homo sapiens, A549

C/C1=C\C(=O)OC[C@]23CC[C@](C)(O)[C@H]4C[C@@]5(O)[C@H](O[C@H]42)[C@H](O)[C@@H](OC(=O)/C=C\C=C\[C@@H]2O[C@H](C1)O[C@H]2C)[C@]35C [Miophytocen C]
IC50 (NCI-H226): > 10 µM
IC50 (MCF7): > 10 µM
IC50 (HCT-116): > 10 µM
IC50 (786-0): > 10 µM
IC50 (SK-MEL-2): > 10 µM
IC50 (HCT-15): > 10 µM
Selectivity [1]: -50 zone unit
IC50 (MDA-MB-435): > 10 µM
IC50 (MOLT-4): > 10 µM
IC50 (MDA-N): > 10 µM
IC50 (A498): > 10 µM
IC50 (COLO 205): > 10 µM
IC50 (M14): > 10 µM
IC50 (CCRF-CEM): > 10 µM
Selectivity (L1210): 300 zone unit
Selectivity (NCI-H125): -50 zone unit
Concentration (Homo sapiens): 550 µg/mL
Relative activity [2]: 1
IC50 (RXF 393): > 10 µM
IC50 (NCI-H522): > 10 µM
IC50 (UACC-62): > 10 µM
Selectivity (MC-38 [3]): -50 zone unit
IC50 (HL-60): > 10 µM
Selectivity (MC-38 [4]): -350 zone unit
IC50 (A549): > 10 µM
